A selection: hits, their analogues and other compounds. The true share with any hit is near 3%.
SENP1 FRET inh: human SENP1 catalytic domain inhibitors, primary screen, biochemical, FRET, uHTS; Sentrin-specific protease 1 (Homo sapiens), Q9P0U3; inhibition, % at 10 µM; recombinant SENP1 catalytic domain, CyPet-SUMO1-YPet FRET cleavage; AID 624204, 2012; 360,000 tested, 0.21% active;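 active means inhibition at least 30% at 10 µM, raw YFP signal under a set limit, fluorescence ratio 0.5 to 1.5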
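Material – human SENP1 catalytic domain · Input – SENP1 enzyme, 20 pM final · Compound dosing – single concentration of 10 µM compound, 0.5% DMSO final · Timing – enzyme reaction for 50 min at room temperature, dark · Measured by – FRET fluorescence in CFP and YFP emission channels · Control set – no-enzyme wells low, DMSO-plus-enzyme wells high control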
HNF4A DNA FP: change in binding of human HNF4A to DNA, primary screen, biochemical, fluorescence polarization, FITC-DNA; Hepatocyte nuclear factor 4-alpha (Homo sapiens), P41235; 360,000 tested, 0.3% active; 1 h; activity change, % at 10 µM; in the data active means activity change above about 30%, passing the limit was not always enough
Target sequence (P41235 whole entry, looked up): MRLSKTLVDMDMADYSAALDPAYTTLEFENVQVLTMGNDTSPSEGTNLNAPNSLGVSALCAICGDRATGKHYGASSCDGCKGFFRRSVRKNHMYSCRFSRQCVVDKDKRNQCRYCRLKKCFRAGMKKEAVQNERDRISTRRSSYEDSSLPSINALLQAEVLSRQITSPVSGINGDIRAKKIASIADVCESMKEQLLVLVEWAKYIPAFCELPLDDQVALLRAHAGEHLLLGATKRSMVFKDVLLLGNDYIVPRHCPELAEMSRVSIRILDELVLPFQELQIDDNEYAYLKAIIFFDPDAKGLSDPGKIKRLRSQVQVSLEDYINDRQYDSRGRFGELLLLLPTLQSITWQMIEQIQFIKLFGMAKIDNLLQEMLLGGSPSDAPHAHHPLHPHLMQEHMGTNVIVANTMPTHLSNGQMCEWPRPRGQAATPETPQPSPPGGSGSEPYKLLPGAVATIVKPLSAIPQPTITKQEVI
Myeloid diff 2: induction of myeloid progenitor differentiation, primary screen, cell-based, flow cytometry, MLPCN library. calls only at 10 µM. ER-HoxA9 myeloid progenitors, lysozyme-GFP differentiation. 360,000 tested, 1% active. AID 624256, 2012;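 active means normalized GFP-positive differentiation at or above the plate's own cutoff, the solvent-only control mean plus 3 SD; inconclusive means no clear call, values can overlap the other calls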;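 further: cells exposed to compound for four days before flow analysis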
DSG3 Ab inh: inhibitors of pemphigus antibody binding to DSG3, primary screen, biochemical, bead-based, flow cytometry, scFv-GFP; DSG3-coupled beads, scFv-anti-DSG3-GFP binding; active compounds read low; binding (percent of control), % at 10 µM; 310,000 tested, 0.48% active; AID 588358, 2011;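 active means binding more than 3 SD below its plate's average and above zero; inconclusive means below that plate limit but binding exactly zero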;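 further: hits lower antibody fragment binding to DSG3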
Granule exo inh: LAMP-1 surface exposure blockers, TALL-104 cells – cell-based, flow cytometry, MLPCN library, primary screen | inhibition, % at 10 µM | 360,000 tested, 0.66% active | TALL-104 LAMP-1 surface exposure; cells stimulated with thapsigargin and PMA;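 active means inhibition above about 55%, limit read from the data; inconclusive means no clear call, values can overlap the other calls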
H9c2 protect: cardioprotection against H2O2-induced cell death, primary screen, uHTS, H9c2 cells, ATPLite luminescence; AID 588492, 2011; 360,000 tested, 0.63% active; protection from H2O2 cell death, % at 20 µM; H9c2 cardiomyocytes, H2O2 injury protection, 2 h;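 active means compounds giving at least 50% protection of heart cells from peroxide-induced death in the single-dose screen, raw or plate-pattern-corrected value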
A number is an active result; i = inactive; ? = inconclusive; nt = not tested or not shown; + = active, no number.

SMILES	SENP1 FRET inh	HNF4A DNA FP	Myeloid diff 2	DSG3 Ab inh	Granule exo inh	H9c2 protect
C=CC[C@@H](CC(=O)NCCO)C(=O)NC[C@H](OC(=O)[C@@H](CC=C)Cc1ccc(F)cc1)c1ccccc1	i	i	i	i	i	70
O=C(Cc1ccccc1)Nc1c2c(nn1-c1cccc(Cl)c1)CS(=O)(=O)C2	i	i	i	86.1	i	i
COC(=O)[C@@]12C[C@@H](CC(=O)NCC34CC5CC(CC(C5)C3)C4)C(=O)N(Cc3ccccc3)C1=CCC(C)(C)C2	i	i	i	nt	i	nt
Cc1cccc2cc(COC(=O)C3CCCCC3)c(=O)[nH]c12	i	i	i	-4.6	i	i
COC(=O)c1cc(NC(=O)Nc2cc(OC)ccc2OC)cc(C(=O)OC)c1	i	i	i	i	i	54
COCCNC(=O)COc1cccc2c1OC(C)(C)C2	i	i	i	i	i	i
CCN(CC)CCn1c(NS(=O)(=O)c2ccc(C)cc2)nc2ccccc21	i	i	i	i	i	i
CCN(CC)c1cc(C)c2cc(NC(=O)c3ccccc3OC)ccc2n1	i	i	+	i	i	i
O=C(O)CCC(=O)Nc1cccc2cccnc12	i	i	i	i	i	i
O=C(Nc1nccs1)c1ccc(-c2ccc(Cl)cc2)o1	i	i	i	i	i	i
CS(=O)(=O)N1CCc2cc(C(=O)N3CCN(c4ccccc4F)CC3)ccc21	i	i	+	i	i	i
N#Cc1ccccc1NC(=O)c1ccc2c(Cl)c3c(nc2c1)CCCC3	i	i	i	93	i	i
COc1cccc(OC)c1-c1nn2c(-c3cc(-c4ccccc4)n[nH]3)nnc2s1	i	225	i	i	i	i
COc1ccccc1N=C1NC(=O)/C(=C/c2ccc(N(C)C)cc2)S1	i	i	?	i	67	i
Cc1cccc(NC(=O)Nc2ccc(F)cc2)n1	i	i	+	i	i	i
Cc1ccc(C(=O)Nc2cccc(C(F)(F)F)c2)cc1NC(=O)c1c[nH]c2cc(C(F)(F)F)ccc2c1=O	i	i	i	i	i	i
O=C1NCCO1	i	i	i	i	i	i
Cc1ccccc1NC(=O)Nc1nc2ccc(S(C)(=O)=O)cc2s1	i	i	i	74	i	i
CCCc1c(C(=O)N/N=C(\C)c2ccccn2)nnn1-c1nonc1N	i	i	?	i	i	i
Cc1cc(C)cc(Cn2cc(CN3CC(N4CCN(C)CC4)CS3(=O)=O)nn2)c1 (centres undefined)	i	i	i	nt	i	nt
CN(C)S(=O)(=O)c1ccc(C(=O)N2CCN(S(=O)(=O)c3ccc4c(c3)OCCO4)CC2)cc1	i	i	i	i	i	i
O=C(Oc1cccc2c(=O)[nH]ccc12)c1ccccc1	i	i	i	nt	i	80
NS(=O)(=O)c1ccc(N/N=C/c2ccc3c(c2)OCO3)c([N+](=O)[O-])c1	i	i	i	31	i	i
COc1ccccc1OCC(=O)Nc1sc2c(c1C(=O)NCC1CCCO1)CCC2 (centres undefined)	i	i	+	i	i	64
CCOC(=O)c1ccc(CNC(=O)c2cc(COc3ccccc3SC)on2)o1	i	i	i	i	i	i
CCn1nnc2cc(C(=O)O)ccc21	i	i	i	i	i	i
